This note sets out measurements from ChEMBL document CHEMBL2440058, “Synthesis and structure-activity relationship studies of novel dihydropyridones as androgen receptor modulators” (J Med Chem, 2013).

The source made the active and inactive calls.

The target in data set [1] is T1, Androgen receptor (Homo sapiens) (UniProt P10275).
T1 sequence (whole entry): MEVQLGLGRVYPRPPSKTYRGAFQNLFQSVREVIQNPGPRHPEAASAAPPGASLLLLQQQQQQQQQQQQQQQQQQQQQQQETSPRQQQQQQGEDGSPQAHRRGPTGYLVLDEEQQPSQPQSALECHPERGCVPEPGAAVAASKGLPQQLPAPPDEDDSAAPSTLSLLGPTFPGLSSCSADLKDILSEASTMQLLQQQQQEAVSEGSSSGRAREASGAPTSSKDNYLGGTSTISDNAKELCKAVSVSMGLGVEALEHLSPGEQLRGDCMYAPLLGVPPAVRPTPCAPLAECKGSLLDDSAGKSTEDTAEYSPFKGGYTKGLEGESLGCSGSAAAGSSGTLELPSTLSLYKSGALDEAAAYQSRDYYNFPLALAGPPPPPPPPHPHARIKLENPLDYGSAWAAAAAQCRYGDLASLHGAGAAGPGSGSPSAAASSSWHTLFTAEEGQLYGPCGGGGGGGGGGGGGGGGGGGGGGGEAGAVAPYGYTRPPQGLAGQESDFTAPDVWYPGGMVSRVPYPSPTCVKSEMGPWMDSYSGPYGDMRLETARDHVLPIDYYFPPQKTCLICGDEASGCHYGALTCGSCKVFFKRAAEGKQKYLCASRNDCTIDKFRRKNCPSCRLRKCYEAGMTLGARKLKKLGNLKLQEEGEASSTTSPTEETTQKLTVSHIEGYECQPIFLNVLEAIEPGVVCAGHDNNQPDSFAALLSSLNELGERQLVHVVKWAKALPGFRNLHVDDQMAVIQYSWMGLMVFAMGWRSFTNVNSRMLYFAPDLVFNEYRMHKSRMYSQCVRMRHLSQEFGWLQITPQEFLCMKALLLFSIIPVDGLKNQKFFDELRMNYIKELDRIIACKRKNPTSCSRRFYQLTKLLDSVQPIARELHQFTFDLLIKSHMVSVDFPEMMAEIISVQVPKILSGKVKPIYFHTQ
Briefly: Inhibition of androgen receptor in human LNCAP cells assessed as decrease in TMPRSS2 mRNA expression at 5 uM by RT-PCR analysis relative to control. Type of data set: cell-based. The method, boiled down: (§1)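 LNCaP cells grown in RPMI 1640 with 10% FBS at 37°C. Transcript levels measured by real-time RT-PCR with rRNA as the reference gene. Relative RNA calculated from threshold cycles by the comparative Ct method.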

The target in data set [2] is T1, Androgen receptor (Homo sapiens). The data set can be described thus: Inhibition of androgen receptor in human LNCAP cells assessed as decrease in PSA mRNA expression at 5 uM by RT-PCR analysis relative to control. The format is cell-based. In outline:
as §1

The target of another data set is T2, Androgen receptor (Homo sapiens, UniProt P10275).
T2 sequence (P10275 whole entry): T1 sequence (whole entry)
Briefly: Displacement of Fluormone AL Green from androgen receptor ligand binding domain (unknown origin) after 4 hrs by fluorescence polarization assay.

A further data set concerns LNCaP. Briefly: Cytotoxicity against human LNCAP cells at 5.56 to 50 uM after 48 hrs by 7-AAD dye-based flow cytometric analysis. The format is cell-based. The method, boiled down: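 LNCaP cells (RPMI 1640, 10% FBS, 37°C) exposed to compound for 48 h in 10% FBS medium; 1% DMSO as vehicle control. Viable cell count measured by flow cytometry using 7-AAD viability stain.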

In data set [3] the target is T1, Androgen receptor (Homo sapiens). Conditions: LNCaP, at 0.5 to 3 µM.

For `Cc1csc([C@H]2NC=CC(=O)[C@@H]2OC(=O)N(C)c2ccccc2)c1` (racemic), the inhibition in data set [1] and in data set [2] was 90% in each case.
`O=C1C=CN(C(=O)Oc2ccccc2)[C@H](c2ccccc2)C1` (racemic): the inhibition in data set [1] and in data set [2] was 90% each time.
Regarding `Cc1csc([C@@H]2[C@@H](OC(=O)N(C)c3ccccc3)C(=O)C=CN2C(=O)Oc2ccccc2)c1` (racemic), the inhibition in data set [1] and in data set [2] was 90% each time.
Consider `CC(C)=C[C@@H]1[C@@H](OC(=O)c2ccc(F)cc2C(F)(F)F)C(=O)C=CN1C(=O)Oc1ccccc1` (racemic), for which the inhibition result in data set [1] and in data set [2] was “Active” in each case.
Consider `N#Cc1ccc(C(=O)O[C@H]2C(=O)C=CN(C(=O)/C=C/c3ccccc3)[C@@H]2c2ccccc2)cc1` (racemic), for which the inhibition entry in data set [1] and in data set [2] was “Active” in each case.
With `CC(C)(C)[Si](C)(C)O[C@H]1C(=O)C=CN[C@@H]1c1ccc2c(c1)OCO2` (racemic), the inhibition in data set [1] and in data set [2] was 90% each time.
On to `O=C(O[C@H]1C(=O)C=CN(C(=O)Oc2ccccc2)[C@@H]1c1ccccc1)c1ccc(F)cc1C(F)(F)F` (racemic), for which the inhibition result in data set [1] and in data set [2] was “Active” throughout.
For `O=C(Cc1ccccc1)O[C@H]1C(=O)C=CN(C(=O)/C=C/c2ccccc2)[C@@H]1c1ccccc1` (racemic), the inhibition result in data set [1] and in data set [2] was “Active” each time.
For `O=C(/C=C/c1cccc(C(F)(F)F)c1)O[C@H]1C(=O)C=CN(C(=O)/C=C/c2ccccc2)[C@@H]1c1ccccc1` (racemic), the inhibition result in data set [1] and in data set [2] was “Active” in each case.
For `O=C1C=CN(C(=O)/C=C/c2ccccc2)[C@H](c2ccccc2)[C@H]1O` (racemic), the inhibition result in data set [1] and in data set [2] was “Active” each time.
Consider `Cc1csc([C@@H]2[C@@H](O)C(=O)C=CN2C(=O)Oc2ccccc2)c1` (racemic), for which the inhibition in data set [1] and in data set [2] was 90% each time.
`O=C(O[C@H]1C(=O)C=CN(C(=O)/C=C/c2ccccc2)[C@@H]1c1ccccc1)C1CC1` (racemic): the inhibition result in data set [1] and in data set [2] was “Active” each time.
With `O=C(O[C@H]1C(=O)C=CN(C(=O)/C=C/c2ccccc2)[C@@H]1c1ccccc1)c1ccc(F)cc1C(F)(F)F` (racemic), the inhibition result in data set [1] and in data set [2] was “Active” throughout. In addition, the 50% inhibitory concentration (IC50) on Androgen receptor turned out to be 30.1 µM. Moreover, the Activity result with LNCaP is listed as “Non-toxic”. For the same molecule, the inhibition entry in data set [3] is “inactive”.
In the case of `CC(C)(C)[Si](C)(C)O[C@H]1C(=O)C=CN(C(=O)Oc2ccccc2)[C@@H]1c1ccccc1` (racemic), the inhibition in data set [1] and in data set [2] was 90% in each case.
`O=C(O[C@H]1C(=O)C=CN(C(=O)Oc2ccccc2)[C@@H]1c1ccc2c(c1)OCO2)c1ccc(F)cc1C(F)(F)F` (racemic): the inhibition result in data set [1] and in data set [2] was “Active” throughout.
As to `O=C(O[C@H]1C(=O)C=CN(C(=O)/C=C/c2ccccc2)[C@@H]1c1ccccc1)c1ccc(Cl)cc1` (racemic), the inhibition result in data set [1] and in data set [2] was “Active” in each case.
For the molecule `Cc1csc([C@@H]2[C@@H](OC(=O)N(C)c3ccccc3)C(=O)C=CN2C(=O)c2ccc(C(F)(F)F)nc2)c1` (racemic), the inhibition in data set [1] and in data set [2] was 90% each time.
Turning to `O=C(O[C@H]1C(=O)C=CN(C(=O)/C=C/c2ccccc2)[C@@H]1c1ccccc1)c1ccccc1C(F)(F)F` (racemic), the inhibition result in data set [1] and in data set [2] was “Active” each time.
As for `CC(C)[C@@H]1[C@@H](OC(=O)c2ccc(F)cc2C(F)(F)F)C(=O)C=CN1C(=O)Oc1ccccc1` (racemic), the inhibition result in data set [1] and in data set [2] was “Active” each time.
As to `O=C(O[C@H]1C(=O)C=CN(C(=O)c2ccccc2)[C@@H]1c1ccccc1)c1ccc(F)cc1C(F)(F)F` (racemic), the inhibition in data set [1] and in data set [2] was 90% throughout.
In the case of `CC(C)(C)[Si](C)(C)O[C@H]1C(=O)C=CN(C(=O)Cc2ccccc2)[C@@H]1c1ccc2c(c1)OCO2` (racemic), the inhibition in data set [1] and in data set [2] was 90% each time.
For `O=C1C=CN(C(=O)Oc2ccccc2)[C@H](c2ccc3c(c2)OCO3)[C@H]1O` (racemic), the inhibition in data set [1] and in data set [2] was 90% in each case.
As to `O=C(O[C@H]1C(=O)C=CN(C(=O)Oc2ccccc2)[C@@H]1c1cc(F)cc(F)c1)c1ccc(F)cc1C(F)(F)F` (racemic), the inhibition entry in data set [1] and in data set [2] was “Active” in each case.
Consider `CC(C)(C)[Si](C)(C)O[C@H]1C(=O)C=CN(C(=O)c2ccc(C(F)(F)F)nc2)[C@@H]1c1ccc2c(c1)OCO2` (racemic), for which the inhibition in data set [1] and in data set [2] was 90% throughout.
With `CC(C)(C)[Si](C)(C)O[C@H]1C(=O)C=CN(C(=O)Oc2ccccc2)[C@@H]1c1ccc2c(c1)OCO2` (racemic), the inhibition in data set [1] and in data set [2] was 90% each time.
Consider `COc1ccc(C(=O)O[C@H]2C(=O)C=CN(C(=O)/C=C/c3ccccc3)[C@@H]2c2ccccc2)cc1` (racemic), for which the inhibition result in data set [1] and in data set [2] was “Active” each time.
On to `O=C(O[C@H]1C(=O)C=CN(C(=O)Oc2ccccc2)[C@@H]1c1cccc(-c2ccccc2)c1)c1ccc(F)cc1C(F)(F)F` (racemic), for which the inhibition result in data set [1] and in data set [2] was “Active” throughout.
Turning to `Cc1csc([C@@H]2[C@@H](OC(=O)N(C)c3ccccc3)C(=O)C=CN2C(=O)C2CC2)c1` (racemic), the inhibition in data set [1] and in data set [2] was 90% each time.
With `O=C1C=CN(C(=O)Oc2ccccc2)[C@H](c2ccc(-c3ccccc3)cc2)C1` (racemic), the inhibition in data set [1] and in data set [2] was 90% each time.
Consider `O=C1C=CN(C(=O)Oc2ccccc2)[C@H](c2ccccc2)[C@H]1O` (racemic), for which the inhibition in data set [1] and in data set [2] was 90% in each case.
Consider `CC(C)(C)[Si](C)(C)O[C@H]1C(=O)C=CN(C(=O)C2CC2)[C@@H]1c1ccc2c(c1)OCO2` (racemic), for which the inhibition in data set [1] and in data set [2] was 90% throughout.
Regarding `O=C1C=CN(C(=O)Oc2ccccc2)[C@H](c2cccc(-c3ccccc3)c2)[C@H]1O` (racemic), the inhibition in data set [1] and in data set [2] was 90% each time.
With `N#Cc1cccc(C(=O)O[C@H]2C(=O)C=CN(C(=O)/C=C/c3ccccc3)[C@@H]2c2ccccc2)c1` (racemic), the inhibition entry in data set [1] and in data set [2] was “Active” in each case.
Regarding `C[C@@H]1[C@@H](OC(=O)c2ccc(F)cc2C(F)(F)F)C(=O)C=CN1C(=O)Oc1ccccc1` (racemic), the inhibition result in data set [1] and in data set [2] was “Active” throughout.
`O=C1C=CN[C@H](c2ccccc2)[C@H]1O` (racemic): the inhibition in data set [1] and in data set [2] was 90% each time.
`Cc1csc([C@@H]2[C@@H](OC(=O)c3ccc(F)cc3C(F)(F)F)C(=O)C=CN2C(=O)Oc2ccccc2)c1` (racemic): the inhibition result in data set [1] and in data set [2] was “Active” in each case.
Consider `O=C1C=CN(C(=O)c2ccccc2)[C@H](c2ccccc2)[C@H]1O` (racemic), for which the inhibition in data set [1] and in data set [2] was 90% in each case.
